In the library only some 0.77% were active in any assay of this set; here they are far more common.
hIAP block: blocks human intestinal alkaline phosphatase; P09923; purified IAP, CDP-Star luminescence, 30 min; inhibition, % at 10 µM; 330,000 compounds, 0.12% hits; AID 2544;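 active = inhibition reaching a set limit with compound at 10 µM in the primary screen, cut at about 35% in these data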
Target sequence (P09923 whole entry, looked up): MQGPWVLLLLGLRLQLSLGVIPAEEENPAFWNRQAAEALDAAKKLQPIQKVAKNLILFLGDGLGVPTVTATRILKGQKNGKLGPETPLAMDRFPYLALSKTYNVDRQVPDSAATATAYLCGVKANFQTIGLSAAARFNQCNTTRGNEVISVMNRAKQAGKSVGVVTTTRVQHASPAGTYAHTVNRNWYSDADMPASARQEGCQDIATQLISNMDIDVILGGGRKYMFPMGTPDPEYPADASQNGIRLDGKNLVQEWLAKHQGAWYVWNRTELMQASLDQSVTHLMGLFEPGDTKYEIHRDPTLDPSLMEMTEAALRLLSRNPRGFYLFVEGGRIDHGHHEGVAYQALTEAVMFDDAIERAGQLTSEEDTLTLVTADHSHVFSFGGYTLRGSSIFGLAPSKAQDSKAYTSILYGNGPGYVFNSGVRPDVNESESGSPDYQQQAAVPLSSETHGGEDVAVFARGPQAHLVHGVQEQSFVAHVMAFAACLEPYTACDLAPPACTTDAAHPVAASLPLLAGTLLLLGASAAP
bIAP inhibitor: blocks bovine intestinal alkaline phosphatase activity. 190,000 tested, under 10 active. purified bovine IAP, CDP-star luminescence, 30 min. inhibition, % at 20 µM;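 active = over 50% inhibition of intestinal alkaline phosphatase at 20 µM in the single-dose screen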
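Assay system – bovine IAP enzyme · Quantity – bovine IAP at 1/65,000,000 final dilution · Detection – CDP-star luminescence signal · Times – 30 min reaction at room temperature · Also added – CDP-star substrate at 30 µM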
mIAP inh: blocks mouse intestinal alkaline phosphatase; AID 2806; 330,000 compounds, 0.2% hits; purified mouse IAP, CDP-Star luminescence, 30 min; inhibition, % at 10 µM;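 active = inhibition of at least 40% at 10 µM in the primary screen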
bIAP act: intestinal alkaline phosphatase (bovine) activation; purified bovine IAP, CDP-star luminescence, 30 min; active compounds read high; fold of DMSO-control signal, blank-subtracted; activation factor at 20 µM; 200,000 compounds, 0.17% hits; AID 1016;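 active = activation factor of 2 or more at 20 µM, a signal rise over negative controls twice the positive control's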
hIAP activ: increases human intestinal alkaline phosphatase activity | P09923 | purified human IAP, CDP-Star luminescence, 30 min; active compounds read high; 1 = vehicle-only enzyme, 0 = enzyme-free background | 330,000 compounds, 0.16% hits | activation factor at 10 µM;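 active = activation factor of the enzyme at least 2-fold when tested at 20 µM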
mIAP act: increases mouse intestinal alkaline phosphatase activity; muIAP, CDP-Star luminescence, 30 min; active compounds read high; 1 = vehicle-only enzyme signal, 0 = enzyme-free wells; activation factor at 10 µM; 330,000 compounds, 0.24% hits; AID 2805;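 active = activation factor of at least 2 at 20 µM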
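also added = chemiluminescent substrate CDP-Star | test system = mouse IAP enzyme | signal = chemiluminescence readout | compound = DMSO-dissolved test compounds | incubation = 30 min at room temperature | benchmarks = DMSO wells, no-enzyme wells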
Numbers stand for hits; . = inactive; / = no result shown.

SMILES	hIAP block	bIAP inhibitor	mIAP inh	bIAP act	hIAP activ	mIAP act
O=C(Nc1ccc(C(=O)O)cc1)/C(=C\c1ccco1)NC(=O)c1ccco1	.	/	.	/	.	.
Cc1noc(C)c1S(=O)(=O)N(C)C[C@H]1Oc2ccc(NC(=O)NC3CCCCC3)cc2C(=O)N([C@H](C)CO)C[C@@H]1C	.	/	.	/	.	2.57
O=C(CSCc1ccco1)c1ccc(Cl)s1	.	.	45	.	.	.
Cc1ccc(NC(=O)C(Cc2ccccc2)n2cccc2)cc1 (configuration not stated)	.	/	.	/	.	.
C/C(=N\NC(=O)c1c(Cl)cnn1C)c1ccc(NC(=O)c2ccc(Br)o2)cc1	.	/	.	/	.	.
NS(=O)(=O)c1ccc(N2N=C(c3ccccc3)CC2c2ccccc2)cc1 (configuration not stated)	.	.	.	.	.	2.05
O=C(NC(=S)NNC(=O)c1ccc(Cl)cc1Cl)c1cccnc1	.	.	.	.	.	.
CCN(CC)S(=O)(=O)c1ccc(C)c(NC(=S)NC2CCCCC2)c1	.	/	.	/	.	2.04
COc1cccc(CNS(=O)(=O)c2cccc(S(=O)(=O)N3CCOCC3)c2)c1	.	.	.	.	.	.
Cc1nn(Cc2cccc(Oc3ccccc3)c2)c(C)c1NC(=O)NC12CC3CC(CC(C3)C1)C2	.	.	.	.	.	6.8
O=C(NC(CC(=O)N1CCN(c2ccccc2O)CC1)c1ccccc1)c1ccccc1Cl (configuration not stated)	.	/	.	/	.	.
CN(Cc1ccc(Cl)c(Cl)c1)C(=O)CN1C(=O)NC2(CCCC2)C1=O	.	/	.	/	.	.
O=Cc1[nH]c2ccccc2c1N(C(=O)CCl)c1ccc([N+](=O)[O-])cc1	35.2	/	.	/	.	.
O=C(Nc1ccc(F)cc1)Nc1csc2ccccc12	.	/	.	/	.	2.3
CN(C)c1ccc(N=Nc2nc3ccccc3n2C)cc1	.	/	42	/	.	.
COc1ccc(C(CC(=O)Nc2cc(OC)cc(OC)c2)n2cccc2)cc1 (configuration not stated)	.	.	.	.	.	2.2
COc1cccc(CNC(=O)CSCc2cnn(-c3ccccc3)c2-n2cccc2)c1OC	.	.	.	2.3	.	.
OCc1nc2ccccc2n1CCCOc1ccc(Br)cc1	.	.	.	2.9	.	.
O=C(CC1Nc2cccc3cccc(c23)NC1=O)Nc1ccccc1 (configuration not stated)	.	.	.	.	.	.
COc1ccc(C(CC(=O)Nc2ccccc2OC)n2cccc2)cc1 (configuration not stated)	.	.	.	.	.	.
O=C(NCCc1ccc(Cl)cc1)Nc1cccc(Cl)c1	.	.	.	.	.	2.9
COc1ccc(NC(=O)Nc2ccc3c(c2)C(=O)N([C@H](C)CO)C[C@H](C)[C@@H](CN(C)S(=O)(=O)c2ccccc2)O3)cc1	.	/	.	/	.	3.31
S=C(NCc1ccco1)Nc1ccc(Cl)c(Cl)c1	.	.	.	.	.	2.3
CCOC(=O)c1ccc(NC(=O)Nc2ccc(F)cc2)cc1	.	.	.	.	.	2.5
COc1ccc(NC(=O)CN2CCC(C(=O)c3ccc(F)cc3)CC2)c(OC)c1	.	/	.	/	.	.
SMILES	hIAP block	bIAP inhibitor	mIAP inh	bIAP act	hIAP activ	mIAP act
O=c1[nH]c(/C=C\c2cccc(Cl)c2)nc(O)c1[N+](=O)[O-]	.	/	.	/	.	.
CCN(CC)S(=O)(=O)c1ccc(C(=O)Nc2cccc(C)c2)cc1	.	.	.	.	.	.
COc1cc(-c2noc(C3CCCN(C(=O)c4c(F)cccc4F)C3)n2)cc(OC)c1OC (configuration not stated)	.	/	.	/	.	.
O=C(NCc1cccc2ccsc12)c1cccs1	.	/	.	/	.	.
Cc1nn(CC(=O)NCc2ccc(-n3cccn3)cc2)c(C)c1[N+](=O)[O-]	.	.	.	.	.	.
O=C(NNc1c2ccccc2nc2ccccc12)c1ccccc1O	.	.	.	.	.	.
CC(Cc1cccs1)NC(=O)Nc1ccc(Cl)cc1 (configuration not stated)	.	.	.	.	.	2.3
O=S(=O)(NCC(c1cccs1)N1CCc2ccccc2C1)c1ccccc1 (configuration not stated)	.	/	.	/	.	.
Fc1c(F)c(F)c(N/N=C/c2c[nH]c3ccccc23)c(F)c1F	.	.	.	2.7	.	.
O=C(O)C1C2CCC(O2)C1C(=O)Nc1cnn(Cc2ccccc2)c1 (configuration not stated)	.	.	.	.	.	.
COc1cccc(NC(=O)NC2CCN(Cc3nnnn3Cc3ccc4c(c3)OCO4)CC2)c1	.	/	.	/	.	2.5
CCOC(=O)c1ccc(N2CCN(c3ccc(F)cc3)CC2)c(NC(=O)Nc2cccc(OC)c2)c1	.	.	.	.	.	2.84
Cc1cccc(C(=O)N/N=C/c2ccc[nH]2)c1	.	.	40.4	.	.	.
Cc1c(CCOC(=O)C23CC4CC(CC(C)(C4)C2)C3)sc[n+]1Cc1ccccc1	.	.	43.0	.	.	.
CCOC(=O)C1CCCN(C(=O)Nc2c(-c3ccccc3)noc2C)C1 (configuration not stated)	.	/	.	/	.	.
CCOC(=O)c1ccc(NC(=S)NCCc2ccccc2F)cc1	.	.	.	.	.	2.24
COc1ccc(NC(=O)COC(=O)C2CCN(S(=O)(=O)c3cccs3)CC2)cc1OC	.	/	.	/	.	.
Cc1c(C(=O)O)sc2nc3n(c(=O)c12)CCC(C)CC3 (configuration not stated)	.	.	41.0	.	.	.
O=C(COC(=O)Cc1c(Cl)cccc1Cl)Nc1ccc2[nH]c(=O)[nH]c2c1	.	/	.	/	.	.
COc1ccc(NC(=O)C(C)N2C(=O)c3ccccc3C2=O)cc1S(=O)(=O)N1CCOCC1 (configuration not stated)	.	.	.	.	.	.
CCOC(=O)c1cc(-c2ccccc2)n(CC(=O)Nc2cc(OC)cc(OC)c2)c1C	.	/	.	.	.	2.16
Cc1ccc2nc(C3CCN(CC(=O)Nc4ccc5c(c4)OCCO5)CC3)[nH]c2c1	.	.	.	2.1	.	.
CCOC(=O)N1CCC(=NNC(=O)c2ccc(O)cc2)CC1	.	.	.	.	.	.
Cn1c(=O)[nH]c(=O)c2c1nc(NCCCn1ccnc1)n2CCOc1ccccc1	.	.	.	3.9	.	.
CCCc1cc(=O)oc2cc(C)cc(OCC(=O)NCCCN3CCCC3=O)c12	.	/	.	/	.	.
Cc1cc(C)cc(N2CC(O)=C(c3nc4ccccc4c(=O)[nH]3)C2=N)c1	.	.	.	.	.	.
CC[C@@]1(C(=O)OC)N[C@H](CN(C)C(=O)Nc2ccccc2)[C@@H]2C(=O)N(Cc3ccccc3)C(=O)[C@@H]21	.	/	.	/	.	.
CCCCCCCCNc1ncnc2ccccc12	.	.	.	9	.	.
Cc1ccc(C(=O)O)cc1NC(=O)CSc1ncnc2sc3c(c12)CCC3	.	/	.	/	.	.

Assay outcomes deposited in PubChem by Sanford-Burnham Center for Chemical Genomics.
